From ChEMBL document CHEMBL1145993, “Pyrazole derivatives as partial agonists for the nicotinic acid receptor” (J Med Chem, 2003)

Assays:
Rattus norvegicus [1] = species on record: Rattus norvegicus; test: Potency required for stimulation of [35S]GTP gamma-S binding to rat spleen was determined; assay type: functional, organism-based
Rattus norvegicus [2] = species on record: Rattus norvegicus; test: G protein activation was measured by stimulation of [35S]GTP gamma-S binding to rat adipocyte membranes; assay type: functional
Rattus norvegicus [3] = species on record: Rattus norvegicus; test: Relative intrinsic activity in stimulation of [35S]GTP gamma-S binding to rat adipocyte was determined; assay type: functional
Method in brief: (§1)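 Relative intrinsic activity is maximal stimulation of [35S]GTPγS binding (0.2 nM) as a percentage of the maximum given by nicotinic acid, which is set at 100%. Rat membranes (adipocyte for line 3, spleen for line 4) at 1 to 1.5 µg protein were incubated 90 min at 25 °C with 10 µM GDP and 100 mM NaCl, then filtered. Values are arithmetic mean ± SEM.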

Rattus norvegicus [4] = species on record: Rattus norvegicus; test: Relative intrinsic activity in stimulation of [35S]GTP gamma-S binding to rat spleen was determined; assay type: functional; method in brief: as §1

| SMILES | EC50 (Rattus norvegicus [1]) | EC50 (Rattus norvegicus [2]) | RIA (Rattus norvegicus [3]) | RIA (Rattus norvegicus [4]) |
| --- | --- | --- | --- | --- |
| O=C(O)c1n[nH]c2c1CCC2 | 6.97 µM | 6.44 µM | 51.7% | 55.9% |
| O=C(O)c1cc[nH]n1 | 21.5 µM | 16 µM | 78.5% | 85.3% |
| CCCc1cc(C(=O)O)n[nH]1 | 5.09 µM | 6.1 µM | 53.5% | 69.9% |
| CC(C)c1cc(C(=O)O)n[nH]1 | 21.8 µM | 13.7 µM | 49.2% | 67.7% |
| O=C(O)c1cc(Cc2ccccc2)n[nH]1 | 86.9 µM | 70.7 µM | 52.4% | 50.3% |
| O=C(O)c1n[nH]c2c1CCCC2 | 64.6 µM | 85.1 µM | – | 47.2% |
| O=C(O)c1cc(Cc2cccc(Cl)c2)n[nH]1 | – | 46.6 µM | 39.4% | – |
| CCCCc1cc(C(=O)O)n[nH]1 | 2.26 µM | 4.12 µM | 75.7% | 80.7% |
| O=C(O)c1cccnc1 [NIACIN] | 0.74 µM | 1.7 µM | 100% | 100% |
